Screens from PubChem BioAssay.
Xi reactivation – X-chromosome reactivation activator. XiGFP mouse fibroblasts, % GFP-positive cells imaging, 3 d; cells co-treated with 5-aza-dC sensitizer; scaled so ellipticine positive control = 100%. activation, % at 7.58 µM. 360,000 tested, 0.055% active. AID 743238;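 active means mean normalized replicate activation at least 10% and every replicate at or above 10%; inconclusive means only one of the two criteria met; inactive means mean below 10% and not all replicates reach 10%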
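System: XiGFP fibroblasts, SV40-immortalized. Medium: DMEM plus 5-aza-dC sensitizer. Doses: single point. Timing: 3 d treatment, 15 min room-temperature fixation. Control set: ellipticine 6 µM.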
ABCB6 inh MLPCN – blocks the human ABCB6 transporter. Q9NP58. K562-ABCB6 porphyrin accumulation, flow cytometry, 1 h; stronger effect = lower value. fluorescence ratio to DMSO, % at 10 µM. 360,000 tested, 0.19% active;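 active means fluorescence ratio to DMSO below 75%, the collection mean minus 3 SD; inconclusive means too few cells collected in the well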;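 further: signal is porphyrin accumulated inside mitochondria; lower ratio means ABCB6 inhibition with less porphyrin fluorescence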
Myeloid diff 2 – myeloid differentiation induction. calls only at 10 µM. 360,000 tested, 1% active. AID 624256. ER-HoxA9 myeloid progenitors, lysozyme-GFP differentiation, flow cytometry;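 active means normalized GFP-positive differentiation at or above the plate's own cutoff, the solvent-only control mean plus 3 SD; inconclusive means no clear call, values can overlap the other calls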;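 further: cells exposed to compound for four days before flow analysis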
Numbers stand for hits. This excerpt belongs to a sample that is enriched for hits.

`COc1cc(CNc2ccc(N3CCCCC3)cc2)ccc1OCC(=O)NC(C)(C)C` gave Xi reactivation inactive, ABCB6 inh MLPCN inactive and Myeloid diff 2 inactive.
COc1cc(CNc2ccc(N3CCCC3)cc2)ccc1OCc1ccccc1 was read as Xi reactivation inactive, ABCB6 inh MLPCN inactive and Myeloid diff 2 active.
CC(=O)NCC(c1cccs1)S(=O)(=O)c1ccc(F)cc1 (stereo not given) was read as Xi reactivation inactive, ABCB6 inh MLPCN inactive and Myeloid diff 2 inactive.
CCSc1ccc2cc(OC)ccc2[n+]1CC was read as Xi reactivation inactive, ABCB6 inh MLPCN inactive and Myeloid diff 2 active.
For Cc1cc(C(=O)Nc2cccc3c2O[C@@H](CN(C)S(=O)(=O)c2ccc(Cl)cc2)[C@@H](C)CN([C@@H](C)CO)C3=O)n(C)n1 the results were Xi reactivation inactive.
For C[C@@H]1CN([C@H](C)CO)C(=O)c2cc(NC(=O)c3ccncc3)ccc2O[C@@H](C)CCCCO[C@H]1CN(C)Cc1ccc(C(=O)O)cc1 the results were Xi reactivation inactive.
`O=C(N/N=C/c1ccc([N+](=O)[O-])s1)c1ccccc1Br` gave ABCB6 inh MLPCN inactive and Myeloid diff 2 inactive.
Screening Cc1c(CC(=O)O)c(=O)oc2c(C)c(OCc3nn[nH]n3)ccc12 returned Xi reactivation inactive, ABCB6 inh MLPCN inactive and Myeloid diff 2 active.
COc1ccc(NC(=O)N2CCN(c3nc(-c4cccc(OC)c4)cs3)CC2)cc1 was read as ABCB6 inh MLPCN inactive and Myeloid diff 2 active.
`COc1ccc(CC(=O)N[C@@H](CCSC)C(=O)N2CCC3(CC2)NCCc2[nH]cnc23)cc1` gave Xi reactivation inactive, ABCB6 inh MLPCN inactive and Myeloid diff 2 inactive.
`CCCC#Cc1ccc([C@@H]2[C@H](CO)N3C(=O)CN(S(=O)(=O)c4ccccc4C)C[C@@H]23)cc1` gave Xi reactivation inactive.
CC(=O)c1c(C)[nH]c(C(=O)/C(C#N)=C/c2cccc(C)c2)c1C was read as Xi reactivation inactive, ABCB6 inh MLPCN inactive and Myeloid diff 2 inactive.
Screening C[C@@H]1CN([C@@H](C)CO)C(=O)c2cc(NC(=O)CCCN(C)C)ccc2O[C@H]1CN(C)S(=O)(=O)c1ccccc1 returned Xi reactivation inactive.
`O=Cc1cc2ccccc2nc1SCCCF` gave Xi reactivation inactive, ABCB6 inh MLPCN inactive and Myeloid diff 2 active.
CC(C)N1CCc2c(sc(NC(=O)c3ccco3)c2C(N)=O)C1 was read as Xi reactivation inactive, ABCB6 inh MLPCN inactive and Myeloid diff 2 active.
`CCOC(=O)C1CCN(Cc2ccc3ccccc3c2)CC1` gave Xi reactivation inactive, ABCB6 inh MLPCN inactive and Myeloid diff 2 inactive.
For CS(=O)(=O)N1CC2(C1)[C@@H](c1ccccc1)[C@H](CO)N2Cc1ccccn1 the results were Xi reactivation inactive.
`O=C(CCCSc1nc2ccccc2[nH]1)Nc1nnc(-c2ccccc2)o1` gave ABCB6 inh MLPCN inactive and Myeloid diff 2 active.
Screening COCCNC(=O)C[C@H]1CC[C@@H](NC(=O)NC2CCCCC2)[C@H](CO)O1 returned Xi reactivation inactive.
For COc1ccc(C)cc1NC(=O)CNC(c1ccccc1)c1ccc(C)cc1 (stereo not given) the results were Xi reactivation inactive and ABCB6 inh MLPCN inactive.
Screening CN(Cc1nc2ccccc2c(=O)[nH]1)C(=O)c1ccc(S(=O)(=O)N(C)C)cc1 returned ABCB6 inh MLPCN inactive and Myeloid diff 2 inactive.
For NC(=O)CSc1nnc(-c2cccs2)n1Cc1ccco1 the results were Xi reactivation inactive, ABCB6 inh MLPCN inactive and Myeloid diff 2 inactive.
Screening COc1ccc2cc3cc(C(=O)N4CCCCC4C)oc3nc2c1 (stereo not given) returned Xi reactivation inactive, ABCB6 inh MLPCN inactive and Myeloid diff 2 active.
CCOc1ccc2ccccc2c1C(=O)N1CCN(c2ccccc2)CC1 was read as ABCB6 inh MLPCN inactive and Myeloid diff 2 active.
`C=CCSc1nc(N)c(C#N)c(-c2ccc(C)cc2)c1C#N` gave ABCB6 inh MLPCN inactive and Myeloid diff 2 active.
`CO[C@H]1CN(C)C(=O)c2cc(NC(=O)C3CCOCC3)ccc2OC[C@@H](C)N(CC2CC2)C[C@H]1C` gave Xi reactivation inactive.
Cc1ccc(-c2cn(-c3ccc(SC(F)F)cc3)c3[n+]2CCC3)cc1 was read as ABCB6 inh MLPCN inactive and Myeloid diff 2 active.
For NNC(=O)c1ccc(Cn2cc(Br)cn2)o1 the results were Xi reactivation inactive, ABCB6 inh MLPCN inactive and Myeloid diff 2 inactive.
For CO[C@@H]1CN(C)C(=O)c2ccc(NC(C)=O)cc2OC[C@@H](C)N(C(=O)c2ccncc2)C[C@H]1C the results were Xi reactivation inactive.
`C[C@@H]1CN([C@H](C)CO)C(=O)c2ccccc2-c2ccccc2CO[C@@H]1CN(C)C(=O)Nc1ccnc(N2CCOCC2)c1` gave Xi reactivation inactive.
COc1ccc(CCCc2nc3ccccc3[nH]2)cc1 was read as Xi reactivation 30, ABCB6 inh MLPCN inactive and Myeloid diff 2 inactive.
`CN(C)C(=O)c1cccc(-c2ccccc2[C@H]2[C@@H](C#N)N(C(=O)C3CCCC3)[C@H]2CO)c1` gave Xi reactivation inactive.
`C[C@@H]1CCCCO[C@@H](CN(C)S(=O)(=O)c2cccs2)[C@@H](C)CN([C@@H](C)CO)C(=O)c2cc(NC(=O)C3CCCCC3)ccc2O1` gave Xi reactivation inactive.
Cc1nc2nc(-c3ccco3)[nH]n2c(=O)c1Cc1ccccc1 was read as ABCB6 inh MLPCN inactive and Myeloid diff 2 inactive.
For C[C@@H]1CN([C@@H](C)CO)C(=O)c2cc(Br)cnc2O[C@@H]1CN(C)C(=O)C1CC1 the results were Xi reactivation inactive.
For Cn1nc(-c2ccc(C(=O)Nc3ccc(F)cc3)cc2)c2ccccc2c1=O the results were ABCB6 inh MLPCN inactive and Myeloid diff 2 inactive.
COc1ccc(S(=O)(=O)Cc2ccccc2)cc1N was read as ABCB6 inh MLPCN inactive and Myeloid diff 2 active.
For COc1ccc2c3c(n(C)c2c1)[C@H](CO)N(C(=O)Nc1ccc(F)cc1)CC31CN(S(=O)(=O)c2cn(C)cn2)C1 the results were Xi reactivation inactive.
`Cc1ccc(S(=O)(=O)N[C@H]2C=C[C@@H](CC(=O)NC3CCCCC3)O[C@H]2CO)cc1` gave Xi reactivation inactive.
For COc1ccc(/C=N/NC(=O)c2cccc(NC(=O)c3ccc(Cl)cc3)c2)c(OC)c1 the results were Xi reactivation inactive, ABCB6 inh MLPCN inactive and Myeloid diff 2 active.
For COc1ccc(-n2c(O)c(/C=N/NS(=O)(=O)c3ccc(C)cc3)c3ccccc3c2=O)cc1OC the results were ABCB6 inh MLPCN inactive and Myeloid diff 2 inconclusive.
For Cc1ccc(N(C)S(=O)(=O)c2ccc3c(c2)CC(C)N3C(=O)C2CC2)cc1 (stereo not given) the results were Xi reactivation inactive, ABCB6 inh MLPCN inactive and Myeloid diff 2 active.
